Rows were chosen to be rich in hits. Some 4.7% of all compounds tested hit in one or more screens of this group.
MrgX1 allo act = positive allosteric modulators of MrgX1, primary screen, HEK293 cells, Fluo-4 calcium flux; 0.63% of 310,000 active; B-score at 10 µM; Mas-related G-protein coupled receptor member X1 (Homo sapiens), Q96LB2; FDSS; hits give high values;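 active = plate-corrected calcium response at least 3 library SD above typical, normal starting fluorescence, not activating the receptor alone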;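 also: compound read alongside a low EC10 to EC30 dose of BAM8-22 agonist; peak minus trough fluorescence over baseline measured at the second addition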
Target sequence (Q96LB2 whole entry, looked up): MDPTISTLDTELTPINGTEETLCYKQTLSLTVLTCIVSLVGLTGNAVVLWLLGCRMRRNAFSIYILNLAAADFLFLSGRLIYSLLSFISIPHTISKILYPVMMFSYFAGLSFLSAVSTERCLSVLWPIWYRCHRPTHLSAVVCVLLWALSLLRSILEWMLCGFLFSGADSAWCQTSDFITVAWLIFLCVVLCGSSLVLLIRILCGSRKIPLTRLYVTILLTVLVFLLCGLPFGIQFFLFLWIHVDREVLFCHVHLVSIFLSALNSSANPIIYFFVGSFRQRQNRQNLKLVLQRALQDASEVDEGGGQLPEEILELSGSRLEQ
Cl transport mod = KCC2 cotransporter modulators, thallium flux, primary screen, cell-based, HEK293 KCC2, FluoZin-2 fluorescence, MLSMR | Solute carrier family 12 member 5 (Homo sapiens), Q9H2X9 | KCC2 cells, thallium flux FluoZin-2 fluorescence | B-score of Tl+ flux slope (higher = more flux/activation; lower = inhibition) at 10 µM | 2.2% of 190,000 active | AID 1456, 2008;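 active = thallium flux slope and its plate-corrected score both differing from the plate sample mean at a set confidence after two filtering rounds, in either direction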;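 also: slope of fluorescence scaled to starting intensity during 10 to 20 s after thallium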
RGS4 block = RGS4 inhibitors, primary screen, cell-based, HEK293 M3R inducible RGS4, calcium flux. Regulator of G-protein signaling 4 (Homo sapiens), P49798. Fluo-4 calcium flux; hits give high values; triggered by carbachol at its EC20. B-score at 10 µM. 0.45% of 310,000 active. AID 463165, 2010;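 active = B-score, a plate-corrected calcium signal, over three deviations above library mean, with baseline fluorescence within five deviations of library mean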;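 also: RGS4 expression induced by doxycycline in cells with stable M3 receptor; B-score is computed from the integrated fluorescence ratio over baseline after carbachol; higher B-score means a larger calcium signal and so more RGS4 inhibition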
Target sequence (P49798 whole entry, looked up): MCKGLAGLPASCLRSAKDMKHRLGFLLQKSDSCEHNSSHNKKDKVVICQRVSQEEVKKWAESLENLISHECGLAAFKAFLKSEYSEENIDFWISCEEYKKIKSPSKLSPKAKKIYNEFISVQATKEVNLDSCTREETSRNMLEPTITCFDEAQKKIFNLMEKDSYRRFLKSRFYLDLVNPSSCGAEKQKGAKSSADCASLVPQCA
MrgX1 antag = antagonists of human MrgX1 receptor, primary screen, HEK293 cells, Fluo-4 calcium flux | BAM8-22 antagonism; hits give low values | B-score at 10 µM | 1.3% of 310,000 active;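 active = calcium-response B-score plate-corrected more than 3 library SD below zero, starting fluorescence within 5 deviations, no agonist response on first addition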;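 also: peak minus trough fluorescence over baseline after final BAM8-22 challenge near maximal dose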
MrgX1 agonist = agonists of human MrgX1 receptor, primary screen, HEK293 cells, Fluo-4 calcium flux | B-score at 10 µM | Fluo-4 calcium fluorescence, agonist mode; hits give high values | 0.44% of 310,000 active | Mas-related G-protein coupled receptor member X1 (Homo sapiens), Q96LB2;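 active = calcium response B-score plate-corrected fluorescence ratio at least 3 library SD, with starting fluorescence B-score inside 5 SD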
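Material – MrgX1-expressing HEK293 cells · Input – 15,000 cells seeded per well · Dosing – compound as first of three additions · Times – overnight seeding, then 1 h dark dye loading · Measured by – kinetic Fluo-4 NW fluorescence of intracellular calcium · Read-out – B-scored fluorescence response ratio · Benchmarks – positive and negative control wells on each plate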
RGS4 act = RGS4 potentiators or activators, primary screen, cell-based, HEK293 M3R inducible RGS4, calcium flux | B-score at 10 µM | carbachol calcium flux Fluo4; hits give low values | 0.92% of 310,000 active;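 active = B-score of the integrated calcium signal more than 4 SD below the library mean, with starting fluorescence not abnormally high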;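 also: negative B-score means reduced calcium response which marks RGS4 activation or potentiation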
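Assay system: HEK293 FlpIn-TREx cells, stable M3R, doxycycline-inducible RGS4 / Probe or stimulus: carbachol, ECmax concentration / Times: overnight RGS4 induction, 30 min dye load 37 °C, 20 min compound RT / Signal: kinetic calcium fluorescence imaging with Fluo4-AM dye, 2 µM / Measure: Agonist-evoked peak-minus-minimum fluorescence over baseline, integrated ratio, B score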
RGS4 act valid = reduced carbachol calcium response, RGS4-induced M3R cells, confirmation, RGS4 activator project, cell-based, HEK293 M3R/RGS4 inducible, calcium flux, duplicate; inhibition, % at 10 µM; 89% of 1,100 active; shares compounds with RGS4 act; carbachol calcium flux Fluo4; AID 602282, 2012;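 active = inhibition above 3 SD of the buffer control wells, cut at about 41% in these data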;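 also: signal is the integrated peak-minus-minimum Fluo4 fluorescence over baseline ratio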
M3R Ca counter = activity in cells without induced RGS4 expression | 82% of 1,100 active | shares compounds with RGS4 act | HEK293 M3R non-induced RGS4, Fluo4 calcium flux; after carbachol challenge at its EC90 | inhibition, % at 10 µM;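 active = inhibition exceeding 3 SD of buffer-only control wells, cut at about 26% in these data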;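 also: percent drop in integrated peak-minus-baseline over baseline Fluo4 ratio after carbachol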
Each line names hits and unclear results; the compound was inactive in the other large screens (follow-up assays come after a bar, where shown).

COc1cc(C)ccc1NC(=O)Cc1csc(NC(=O)Nc2ccccc2OC)n1	RGS4 act -10.1 (no result: Cl transport mod) | RGS4 act valid 94.0 | M3R Ca counter 90.8
Cc1ccc2nc(Cl)c3cc(C(=O)NCCCN4CCCC4)sc3c2c1	RGS4 act -7.63 | RGS4 act valid 65.0 | M3R Ca counter 40.3
Cc1c(-c2ccccc2)oc2c(C(=O)N3CCN(c4ccc([N+](=O)[O-])cc4)CC3)cccc2c1=O	none
COc1c(C)cc(Br)cc1C(=O)Nc1cccc(-c2nc3ncccc3o2)c1	RGS4 act -8.3 | RGS4 act valid 94 | M3R Ca counter 74
CCC1CCCCN1C(=O)NC(=O)c1ccccc1 (configuration not stated)	none (no result: Cl transport mod)
O=C(NCCc1ccccc1)C(=O)NCC1OCCN1S(=O)(=O)c1ccc(F)cc1 (configuration not stated)	none (no result: Cl transport mod)
COc1cc(/C=N/c2oc(-c3ccccc3)cc2C#N)ccc1O	RGS4 act -7.75 (no result: Cl transport mod) | RGS4 act valid inactive | M3R Ca counter inactive
O=C(CSc1ccc(Cl)cc1)Nc1cccc(-c2nc3ncccc3o2)c1	RGS4 act -8.7 (no result: Cl transport mod) | RGS4 act valid 92 | M3R Ca counter 92
CCOC(=O)C1(CCOc2ccccc2)CCN(Cc2cccn2-c2ncccn2)CC1	RGS4 act -8.08 (no result: Cl transport mod) | RGS4 act valid 54.0 | M3R Ca counter 83.8
CCCOc1ccc(C(=O)NNC(=S)NC(C)=O)cc1	none
COc1cc(O)c2c(=O)c(-c3ccc(O[C@@H]4O[C@H](CO)[C@@H](O)[C@H](O)[C@H]4O)cc3)coc2c1	none (no result: Cl transport mod)
CCOc1ccc(NC(=O)C2C3C=CC4(O3)C2C(=O)N(Cc2cccnc2)C4C(=O)NC2CCCCC2)cc1 (configuration not stated)	none (no result: Cl transport mod)
CC1CCCN(C(=O)COC(=O)c2cc(-c3cccs3)nn2-c2ccccc2)C1 (configuration not stated)	RGS4 act -10 (no result: Cl transport mod) | RGS4 act valid 92 | M3R Ca counter 70
Cc1cccc(-n2c(-c3ccncc3)n[nH]c2=S)c1	none
CCn1c(SCC(=O)Nc2ccc(OC)cc2)nc2nc3c(cc2c1=O)CCCC3	none
CC(C)Nc1nnc(SCC(=O)Nc2ccc3c(c2)C(=O)c2ccccc2C3=O)s1	RGS4 act -11 | RGS4 act valid 88 | M3R Ca counter 45
COc1ccc2nc3sc(C(=O)NCCCN4CCc5ccccc5C4)cc3cc2c1	RGS4 act -8.2 | RGS4 act valid 74.0 | M3R Ca counter 83.8
O=C(NCC1COc2ccccc2O1)c1ccc(Br)s1 (configuration not stated)	none (no result: Cl transport mod)
O=C(CSc1nc2ccc(Nc3nc(N4CCOCC4)nc(N4CCOCC4)n3)cc2s1)Nc1ccccc1F	none (no result: Cl transport mod)
O=C(NC(=S)Nc1ccccc1N1CCN(C(=O)c2ccccc2)CC1)c1ccccc1F	RGS4 act -8 (no result: Cl transport mod) | RGS4 act valid 68 | M3R Ca counter inactive
Brc1cccc(OCCCN2CCCCCC2)c1	RGS4 act -8.5 | RGS4 act valid 76 | M3R Ca counter 84
Cc1ccc(Cn2c(SCC(=O)N3CC(=O)Nc4ccccc43)nc3ccccc3c2=O)cc1	none
COCCN1CC(CNC(=O)c2cc(COc3ccccc3SC)on2)CC1=O (configuration not stated)	none (no result: Cl transport mod)
CC(=O)c1cccc(S(=O)(=O)NC2CCCCCC2)c1	none
Cc1onc(-c2ccccc2Cl)c1C(=O)N1CCN(S(=O)(=O)c2ccc(F)c(F)c2)CC1	none (no result: Cl transport mod)
S=C(NCCN(C1CCCCC1)C1CCCC1)Nc1cccc(Cl)c1	RGS4 act -7.9 (no result: Cl transport mod) | RGS4 act valid 62 | M3R Ca counter 84
CN1CCN(c2nc(-c3cccs3)cc(C(F)(F)F)n2)CC1	RGS4 act -8.7 (no result: Cl transport mod) | RGS4 act valid 92.0 | M3R Ca counter 37.8
Cc1ccsc1C(=O)NCCc1nnc2ccccn12	none (no result: Cl transport mod)

Compound activity from PubChem.
